Screening results from PubChem.
EBI2 antag = EBI2 (human) antagonism | P32249 | EBI2 beta-arrestin recruitment, luminescence, 7a,25-OHC stimulated | 360,000 tested, 0.81% active | AID 651636 | inhibition, % at 5 µM; in the data active = inhibition above about 38%;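 note: enzyme fragment complementation signal reports receptor beta-arrestin coupling in cells; 0% = agonist plus DMSO wells and 100% = wells without agonist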
APJ ag = APJ receptor agonism. P35414. CHO-K1 APJ PathHunter beta-arrestin, luminescence; 0% DMSO wells, 100% apelin. activation, % at 20 µM. 330,000 tested, 0.11% active;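 active = activation more than six SD over the plate average, tested at 20 µM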;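 note: 0% = DMSO alone and 100% = apelin-13 at 10 nM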
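Material: CHO-K1 APJ beta-arrestin complementation cell line; Input: cell density 1000 per well; Incubation: compound stimulation 90 min at 25 °C, detection 60 min; Signal: luminescence from split beta-galactosidase complementation, Galacton Star/Emerald II substrate; Controls: DMSO-only wells as negative, 10 nM Apelin-13 as positive control.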
APJ antagonist = blocks the human apelin receptor APJ | P35414 | CHO-K1 APJ beta-arrestin complementation, luminescence | inhibition, % at 20 µM | 330,000 tested, 0.32% active;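 active = inhibition above about 40% at 20 µM, limit read from the data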;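 note: cells challenged with 10 nM apelin-13 agonist together with compound; plate controls were apelin-13 plus DMSO wells for no effect and DMSO wells lacking apelin-13 for full effect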
HTR2A ag = agonists of mouse serotonin 5-HT2A receptor (HTR2A); P35363; CHO-K1 mHTR2A beta-arrestin complementation, luminescence; percent of 30 µM serotonin response; activation, % at 7.6 µM; 360,000 tested, 0.66% active; AID 624169;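 active = activation above a run cutoff, the mean activation of all tested compounds plus 3 SD, cut at about 14% in these data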;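 note: 0% = plate median of compound wells and 100% = 30 µM serotonin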
CXCR6 inh = blocks human CXCR6 beta-arrestin recruitment | inhibition, % at 20 µM | 360,000 tested, 0.36% active | CHO-K1 PathHunter CXCR6 beta-arrestin, luminescence | AID 602244; in the data active = inhibition above about 34%, passing the limit was not always enough;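 note: antagonist mode with CXCL16 agonist at 10 nM final; 0% = 10 nM CXCL16 with DMSO and 100% = unstimulated wells without agonist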
Target sequence (O00574 whole entry, looked up): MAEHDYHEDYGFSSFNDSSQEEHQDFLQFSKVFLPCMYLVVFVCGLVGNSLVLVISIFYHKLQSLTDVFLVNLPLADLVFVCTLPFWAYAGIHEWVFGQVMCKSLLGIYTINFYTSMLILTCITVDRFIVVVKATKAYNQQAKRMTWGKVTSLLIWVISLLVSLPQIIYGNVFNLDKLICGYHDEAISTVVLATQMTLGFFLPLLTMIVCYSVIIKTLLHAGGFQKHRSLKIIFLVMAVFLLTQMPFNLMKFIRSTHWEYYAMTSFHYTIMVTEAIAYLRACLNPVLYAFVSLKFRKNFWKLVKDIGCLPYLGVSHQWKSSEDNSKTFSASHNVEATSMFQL
CCR6 antagonist = CCR6 (human) receptor antagonism | CHO-K1 CCR6 PathHunter beta-arrestin, luminescence, CCL20-stimulated | inhibition, % at 20 µM | 340,000 tested, 0.49% active | AID 493098;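 active = compounds whose inhibition of the agonist-driven luminescence signal at 20 µM reaches about 50%, limit read from the data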;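 note: cells stimulated with CCL20 at 14 nM final; plate controls were DMSO with CCL20 for no effect and DMSO without agonist for full effect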
Target sequence (P51684 whole entry, looked up): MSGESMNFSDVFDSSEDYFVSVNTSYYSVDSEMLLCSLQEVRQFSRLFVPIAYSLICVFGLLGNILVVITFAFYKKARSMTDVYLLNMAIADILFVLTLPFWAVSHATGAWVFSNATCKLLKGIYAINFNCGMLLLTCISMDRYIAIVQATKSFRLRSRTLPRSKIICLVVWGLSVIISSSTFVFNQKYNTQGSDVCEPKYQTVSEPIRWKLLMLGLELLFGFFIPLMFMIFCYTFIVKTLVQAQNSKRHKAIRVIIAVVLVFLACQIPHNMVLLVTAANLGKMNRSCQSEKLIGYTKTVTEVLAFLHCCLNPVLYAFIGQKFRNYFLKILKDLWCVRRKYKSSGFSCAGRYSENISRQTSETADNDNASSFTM
CXCR6 confirm = CXCR6 antagonism confirmation, single concentration; shares compounds with CXCR6 inh; CHO-K1 CXCR6 PathHunter beta-arrestin, luminescence; inhibition, % at 20 µM; 700 tested, 65% active; AID 602409;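 active = mean inhibition over four retests above 40%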;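 note: receptor stimulated with 10 nM CXCL16 agonist; beta-galactosidase fragment complementation upon beta-arrestin recruitment to receptor; plate controls were CXCL16 plus DMSO for no effect and DMSO without CXCL16 for full effect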
Starred values were filed as active, the others as inactive; / = no result shown. Compounds with a hit are over-represented: about 2.1% of the library has one in this group of screens.

SMILES	EBI2 antag	APJ ag	APJ antagonist	HTR2A ag	CXCR6 inh	CCR6 antagonist	CXCR6 confirm
O=C(c1ccccc1)c1ccccc1N1C(=O)C=CC1=O	4.0	1.2	26.7	-6.7	73.6*	/	16.0
CNC(=S)n1cnc(N)n1	4.6	-4.0	15.7	-6.1	1.0	10.4	/
O=C(Nc1ccc(OCC(=O)N2CCOCC2)cc1)c1ccccc1F	-9.4	-1.0	-0.6	3.7	13.1	9.7	/
CC1CCCN(C(=O)CN(c2ccccc2)S(=O)(=O)c2ccc(F)cc2)C1 (centres undefined)	-1.4	1.1	-3.7	4.8	10.5	10.8	/
CC(C)(C)c1ccc(C(=O)N2CCCC2c2cccs2)cc1 (centres undefined)	6.0	-1.8	22.7	3.5	-2.6	20.3	/
CCN(CC)CCn1c2c(c(SCC(=O)Nc3cc(C)on3)nc1=O)CCCC2	4.1	-2.1	20.7	11.7	4.1	10.2	/
O=[N+]([O-])c1c(NCCCO)cc(Sc2ccc(Cl)cc2)c2nonc12	32.7	/	/	4.1	76.6*	98.5*	95.8*
CCc1ccccc1NC(=O)CN(C)C(=O)COC(=O)c1ccco1	-4.4	0.0	0.8	5.6	5.3	-4.4	/
O=C(Cc1ccc(NC(=O)C2CCCN(C(=O)C3CCCCC3)C2)cc1)Nc1cccc(C(=O)N2CCCC2)c1 (centres undefined)	-2.3	/	/	10.3	91.1*	0.7	19.3
O=C(CSc1nc2ccccc2c(=O)[nH]1)NCc1ccc(Cl)cc1	-1.9	0.3	8.2	-2.6	-2.7	-2.3	/
CCc1nccn1CCC(=O)N1CCCC(Nc2ccc(F)cc2)C1 (centres undefined)	-1.0	-2.0	-11.7	-1.3	6.9	-3.0	/
CC(O)CN(CC(C)O)c1ccc2c(c1)Cc1cc([N+](=O)[O-])ccc1-2 (centres undefined)	10.5	/	/	-3.3	37.9*	55.4*	41.3*
C=CCn1c(SCC(=O)Nc2c(C)n(C)n(-c3ccccc3)c2=O)nnc1-c1cccnc1	-4.1	-0.3	6.4	2.3	5.0	-8.0	/
CNC(=S)N/N=C/c1ccccc1Cl	-3.2	-0.8	4.2	-0.7	7.3	13.2	/
Cc1ncc(CO)c2c1Oc1nc(-c3ccccc3F)nc(SCC(=O)N(C)c3ccccc3)c1C2	-21.3	10.7	-39.9	4.1	-2.6	-16.2	/
O=C(NCc1cccnc1)/C(=C\c1ccc(-c2cccc(Cl)c2)o1)S(=O)(=O)c1ccccc1	42.5*	/	/	-2.4	33.4*	37.8	40.6*
C[C@@H]1CC[C@H](Cc2ccc(-n3cccc3)cc2)N1C(=O)OC(C)(C)C	11.1	/	/	-3.5	52.7*	/	9.9
O=C1C=CC(=O)N1CCCCCCCCCCN1C(=O)C=CC1=O	25.7	/	/	-6.2	86.7*	110.5*	50.6*
Cc1ccc(CN2C(=O)[C@H]3Cc4c([nH]c5ccccc45)C(C)(C)N3C2=O)cc1	7.7	1.4	-57.4	-3.8	-1.0	7.1	/
Cc1ccc2cccc(OC(=O)/C=C\c3ccccc3)c2n1	3.4	-0.4	17.7	7.6	43.0*	26.8	39.1
CC(=NO)C1CCC2C3CCC4=CC(=NO)CCC4(C)C3C(O)CC12C (centres undefined)	4.8	/	/	-6.1	44.2*	57.4*	57.0*
CCc1cccc2c(C(=O)C(F)(F)F)cn(CC(=O)NCC3CCCO3)c12 (centres undefined)	-9.9	-4.6	5.7	0.0	45.6*	12.9	2.0
Cc1nc(Cl)sc1C(=O)Nc1cccc(Cl)c1	4.8	-0.5	-0.5	7.0	-10.5	9.5	/
N#C/C(=C/c1ccc(-c2ccc([N+](=O)[O-])cc2)o1)C(=O)Nc1nc(-c2cccs2)cs1	9.1	/	/	2.7	48.5*	67.7*	44.2*
CC1=NN(/C(=N\c2nnc(C)s2)Nc2ccc(C(C)(C)C)cc2)[C@H](c2ccc(C)cc2)S1	6.8	-5.9	25.0	-8.1	39.9*	27.2	18.8
SMILES	EBI2 antag	APJ ag	APJ antagonist	HTR2A ag	CXCR6 inh	CCR6 antagonist	CXCR6 confirm
O=C(NC(=S)N1CCN(c2c(Cl)cccc2[N+](=O)[O-])CC1)c1cccs1	13.2	-3.1	7.5	-2.1	38.2*	45.0	34.6
CCNC(=S)N/N=C(\C)c1ccc(Cl)s1	3.2	-4.8	30.2	0.4	41.1*	32.1	26.1
COc1ccc(CN2CCC[C@]3(N[C@H](c4ccccc4)[C@@H]4C(=O)N(Cc5ccccc5)C(=O)[C@@H]43)C2=O)cc1	1.3	/	/	-2.1	-0.3	/	/
C/C(CCC(C)C)=N\NC(=S)NCc1ccccc1	17.3	-4.3	38.5	0.2	40.1*	40.5	29.9
Cc1ccc(C(=O)c2cc([N+](=O)[O-])ccc2N2CCN(C)CC2)cc1	7.0	-0.9	-5.9	-10.6	58.6*	31.4	9.6
COc1cc(/C=C/c2ccc3c(Br)cc(Br)c(O)c3n2)ccc1O	12.6	/	/	-5.1	42.0*	67.9*	51.0*
Cc1nnc(NC(=O)c2cc(-c3ccncc3)nc3c(C)cccc23)s1	-5.0	11.7	-35.4	9.5	45.4*	-1.7	20.7
N#Cc1cc(-c2ccccc2)nnc1Oc1ccccc1	-4.5	1.1	11.0	-2.9	-0.6	-1.5	/
COc1cc(C(=O)NC2CC3CCCC(C2)N3CC(=O)Nc2ccccc2)cc(OC)c1OC (centres undefined)	2.8	-4.0	6.1	2.5	61.9*	3.9	68.6*
COCCN(C(=O)CCC(=O)Nc1ccccn1)C(C(=O)NCCC(C)C)c1ccc(F)cc1 (centres undefined)	-13.0	-3.3	0.9	5.7	7.5	0.9	/
Cc1nn(-c2nc3ccccc3[nH]2)c(N)c1-c1ccccc1	10.8	-6.6	19.2	-0.9	49.2*	/	53.1*
O=C(NCc1ccc2c(c1)OCO2)C1CC(=O)N(CCc2ccc(F)cc2)C1 (centres undefined)	6.0	-1.3	7.5	-3.6	-1.1	15.1	/
COc1ccc(/C=N/Nc2ccccc2)cc1Cn1nc(C)c([N+](=O)[O-])c1C	13.3	-4.0	7.9	5.2	51.3*	36.5	12.6
Cc1ccc(NC(=O)c2nc(S(=O)(=O)Cc3ccccc3C)ncc2Cl)cc1C	55.5*	-3.2	21.0	-3.6	49.8*	61.5*	59.8*
COC(=O)C1C2CCCCC1C(=O)O2 (centres undefined)	-23.4	/	/	-3.6	0.7	3.9	/
NC(=O)c1nsc(C(=O)N(Cc2ccco2)C(C(=O)NCc2ccc(F)cc2)c2ccc(O)cc2)c1N (centres undefined)	-7.0	-1.2	-0.3	0.8	8.6	11.5	/
S=C(Nc1ccccc1)c1ccccn1	0.2	-6.9	9.2	-3.1	55.9*	/	79.0*
COc1ccc(/C=C/c2ccc3cccc(O)c3n2)c(OC)c1OC	14.9	-6.8	31.2	-32.1	38.0*	61.3*	44.0*
Cc1ccc(C)c(Nc2ccc(C(=O)NCCc3ccccc3)cn2)c1	7.1	-1.8	8.5	-2.4	5.4	4.5	/
